Source: ChEMBL document CHEMBL3813636, “Toward discovery of mutant EGFR inhibitors; Design, synthesis and in vitro biological evaluation of potent 4-arylamino-6-ureido and thioureido-quinazoline derivatives” (Bioorg Med Chem, 2016)
The source made the active and inactive calls. The calls are words filed in the database; no cut-off is given here.

Experiments:
[1] = molecular target: T1, Epidermal growth factor receptor (Homo sapiens, UniProt P00533); experiment: Inhibition of recombinant human EGFR expressed in baculovirus by fluorescence based assay
[2] = test system: Epidermal growth factor receptor (Homo sapiens), P00533 [L858R,T790M]; experiment: Inhibition of EGFR L858R/T790M double mutant (unknown origin) expressed in mouse BaF/3 cells assessed as cell growth inhibition at 10 uM after 72 hrs by MTS assay; format: cell-based
How it was run: (§1)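 Ba/F3 cells carrying the listed double-mutant EGFR were exposed to 10 uM compound, and growth was read by MTS assay as percent growth relative to DMSO-treated cells. Experiments were repeated at least three times.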

[3] = test system: Epidermal growth factor receptor (Homo sapiens), P00533 [UNDEFINED MUTATION]; settings: PC9/GR4, at 10 µM
[4] = test system: Epidermal growth factor receptor (Homo sapiens), P00533 [UNDEFINED MUTATION]; experiment: Inhibition of EGFR Del19/T790M double mutant (unknown origin) expressed in mouse BaF/3 cells assessed as cell growth inhibition at 10 uM after 72 hrs by MTS assay; format: cell-based; how it was run: as §1
[5] = molecular target: T1, Epidermal growth factor receptor; settings: PC-9, at 10 µM
[6] = Potency index, ratio of gefitinib IC50 to compound IC50 for human PC9/GR4 cells expressing Del19/T790M double mutant; format: functional
[7] = molecular target: Receptor tyrosine-protein kinase erbB-2 (Homo sapiens, UniProt P04626); experiment: Inhibition of His-tagged human recombinant Her2 (676 to 1255 residues) expressed in baculovirus by fluorescence based assay
How it was run: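 Her2 kinase activity was measured with an outsourced kinase-profiling service. It used a fluorescence-based coupled-enzyme format that exploits the differing sensitivity of phosphorylated and non-phosphorylated peptide substrates to proteolytic cleavage.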

[8] = Antiproliferative activity against gefitinib-sensitive human PC9 cells assessed as cell viability after 72 hrs by cell titer-glo luminescence assay; format: functional, cell-based; settings: PC-9, 72 h
[9] = test system: Epidermal growth factor receptor (Homo sapiens), P00533 [UNDEFINED MUTATION]; settings: PC9/GR4, at 10 µM; remark: listed apart in the source
[10] = molecular target: T1, Epidermal growth factor receptor; settings: PC-9, at 10 µM; remark: listed apart in the source
[11] = Cytotoxicity against human BT474 cells expressing Her2 assessed as reduction in cell viability after 72 hrs by cell titer-glo luminescence assay; format: functional, cell-based; settings: BT-474, 72 h
[12] = Antiproliferative activity against gefitinib-resistant human PC9/GR4 cells expressing Del19/T790M double mutant assessed as cell viability after 72 hrs by cell titer-glo luminescence assay; format: functional, cell-based; settings: PC9/GR4, 72 h

Chain of Receptor tyrosine-protein kinase erbB-2 (P04626 whole entry, the tested form may be a part): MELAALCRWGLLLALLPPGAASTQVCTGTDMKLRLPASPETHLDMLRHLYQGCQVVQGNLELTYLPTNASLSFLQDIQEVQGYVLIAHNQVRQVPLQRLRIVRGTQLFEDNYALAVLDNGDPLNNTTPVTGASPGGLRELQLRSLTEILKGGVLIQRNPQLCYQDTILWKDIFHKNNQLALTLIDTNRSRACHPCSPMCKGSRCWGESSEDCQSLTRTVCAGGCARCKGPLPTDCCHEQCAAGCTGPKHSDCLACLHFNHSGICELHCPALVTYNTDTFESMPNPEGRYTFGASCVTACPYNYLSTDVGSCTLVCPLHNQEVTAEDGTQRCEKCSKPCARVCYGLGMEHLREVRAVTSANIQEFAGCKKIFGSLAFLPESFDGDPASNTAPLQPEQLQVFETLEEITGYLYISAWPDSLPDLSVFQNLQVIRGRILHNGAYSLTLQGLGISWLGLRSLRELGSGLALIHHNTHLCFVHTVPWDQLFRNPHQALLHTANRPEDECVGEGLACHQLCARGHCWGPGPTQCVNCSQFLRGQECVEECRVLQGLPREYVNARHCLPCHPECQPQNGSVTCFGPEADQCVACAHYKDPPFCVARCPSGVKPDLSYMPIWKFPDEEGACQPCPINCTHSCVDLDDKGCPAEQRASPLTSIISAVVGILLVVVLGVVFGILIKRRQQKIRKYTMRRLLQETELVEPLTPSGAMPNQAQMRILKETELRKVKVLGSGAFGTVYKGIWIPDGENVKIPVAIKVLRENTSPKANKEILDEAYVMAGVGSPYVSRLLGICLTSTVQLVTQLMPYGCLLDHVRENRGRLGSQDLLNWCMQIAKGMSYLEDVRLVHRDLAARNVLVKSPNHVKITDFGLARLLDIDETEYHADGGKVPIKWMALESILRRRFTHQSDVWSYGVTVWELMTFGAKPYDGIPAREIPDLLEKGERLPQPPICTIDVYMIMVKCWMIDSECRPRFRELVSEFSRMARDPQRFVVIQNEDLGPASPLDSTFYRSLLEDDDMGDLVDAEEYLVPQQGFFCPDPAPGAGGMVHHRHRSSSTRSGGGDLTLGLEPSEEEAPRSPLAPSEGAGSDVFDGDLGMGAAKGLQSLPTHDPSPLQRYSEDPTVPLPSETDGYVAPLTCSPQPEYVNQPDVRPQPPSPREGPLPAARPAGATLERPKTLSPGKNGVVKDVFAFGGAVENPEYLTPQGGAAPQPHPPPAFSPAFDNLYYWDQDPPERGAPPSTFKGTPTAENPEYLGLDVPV

For `Fc1ccc(Nc2ncnc3ccc(NC(=S)NCCN4CCOCC4)cc23)cc1Cl`, the IC50 [1] was 2.25 nM.
For `Fc1cccc(COc2ccc(Nc3ncnc4ccc(NC(=S)NCCN5CCCCC5)cc34)cc2Cl)c1`, the “growth inhibition (GI)” value [2] was “Active”, the inhibition [3] was “Active” and the “growth inhibition (GI)” value [4] was “Active”. The inhibition [5] was “Active”, the “Ratio IC50” value [6] was 3 and the IC50 [7] was 40.6 nM. For the same compound, the IC50 [8] was 2160 nM, the inhibition [9] was “Active” and the inhibition [10] was “Active”. It also gave an IC50 [11] of 340 nM and an IC50 [12] of 5700 nM.
`CS(=O)(=O)CCNCc1ccc(-c2ccc3ncnc(Nc4ccc(OCc5cccc(F)c5)c(Cl)c4)c3c2)o1` [LAPATINIB] gave an IC50 [11] of 31 nM.
`O=C(NCCN1CCOCC1)Nc1ccc2ncnc(Nc3cccc(Br)c3)c2c1` showed an IC50 [1] of 1.43 nM.
`S=C(NCCN1CCOCC1)Nc1ccc2ncnc(Nc3ccc(Cl)c(Cl)c3)c2c1` gave an IC50 [1] of 9.05 nM.
`C#Cc1cccc(Nc2ncnc3ccc(NC(N)=O)cc23)c1` gave an IC50 [1] of 2.22 nM.
In the case of `O=C(NCCN1CCOCC1)Nc1ccc2ncnc(Nc3ccc(F)c(Cl)c3)c2c1`, the IC50 [1] is reported as 2.92 nM.
For `Fc1cccc(COc2ccc(Nc3ncnc4ccc(NC(=S)NCCCN5CCOCC5)cc34)cc2Cl)c1`, the IC50 [1] was 1.5 nM and the IC50 [7] was 12.1 nM.
`Fc1cccc(COc2ccc(Nc3ncnc4ccc(NC(=S)NCCN5CCOCC5)cc34)cc2Cl)c1` gave an IC50 [1] of 2.26 nM and an IC50 [7] of 33.1 nM.
With `NC(=O)Nc1ccc2ncnc(Nc3ccc(Br)cc3)c2c1` the IC50 [1] was 0.803 nM.
For `NC(=O)Nc1ccc2ncnc(Nc3ccc(F)c(Cl)c3)c2c1`, the inhibition [3] was “Active”, the IC50 [1] was 0.854 nM and the inhibition [5] was “Active”. The IC50 [8] was 961 nM, the inhibition [9] was “Active” and the inhibition [10] was “Active”. For the same compound, the IC50 [12] was 21700 nM.
Work on `O=C(NCCN1CCCCC1)Nc1ccc2ncnc(Nc3ccc(F)c(Cl)c3)c2c1` yielded an IC50 [1] of 1.06 nM.
In the case of `O=C(NCCN1CCCCC1)Nc1ccc2ncnc(Nc3ccc(OCc4cccc(F)c4)c(Cl)c3)c2c1`, the “growth inhibition (GI)” value [2] is reported as “Active”, the inhibition [3] is reported as “Active” and the “growth inhibition (GI)” value [4] is reported as “Active”. For the same compound, the inhibition [5] was “Active”, the “Ratio IC50” value [6] was 8 and the IC50 [7] was 19.2 nM. For the same compound, the IC50 [8] was 1580 nM, the inhibition [9] was “Active” and the inhibition [10] was “Active”. It also gave an IC50 [11] of 760 nM and an IC50 [12] of 2160 nM.
In the case of `CC(=O)Nc1ccc2ncnc(Nc3ccc(F)c(Cl)c3)c2c1`, the inhibition [3] is reported as “Active”, the IC50 [1] is reported as 0.662 nM and the inhibition [5] is reported as “Active”. The IC50 [8] was 225 nM, the inhibition [9] was “Active” and the inhibition [10] was “Active”. It also gave an IC50 [12] of 12600 nM.
In the case of `Fc1ccc(Nc2ncnc3ccc(NC(=S)NCCN4CCCCC4)cc23)cc1Cl`, the IC50 [1] is reported as 3.7 nM.
Compound `C#Cc1cccc(Nc2ncnc3ccc(NC(C)=O)cc23)c1` has an IC50 [1] of 2.04 nM.
For `Fc1ccc(Nc2ncnc3ccc(NC(=S)NCCCN4CCOCC4)cc23)cc1Cl`, the IC50 [1] was < 0.495 nM.
For `O=C(NCCN1CCCCC1)Nc1ccc2ncnc(Nc3cccc(Br)c3)c2c1`, the IC50 [1] was 0.772 nM.
For `NC(=O)Nc1ccc2ncnc(Nc3ccc(OCc4cccc(F)c4)c(Cl)c3)c2c1`, the IC50 [1] was 2.03 nM and the IC50 [7] was 26.8 nM.
Compound `S=C(NCCN1CCOCC1)Nc1ccc2ncnc(Nc3cccc(Br)c3)c2c1` has an IC50 [1] of 1.81 nM.
With `S=C(NCCN1CCOCC1)Nc1ccc2ncnc(Nc3ccc(Cl)cc3)c2c1` the IC50 [1] was 5.06 nM.
For `CC(=O)Nc1ccc2ncnc(Nc3ccc(OCc4cccc(F)c4)c(Cl)c3)c2c1`, the “growth inhibition (GI)” value [2] was “Active”, the inhibition [3] was “Active” and the “growth inhibition (GI)” value [4] was “Active”. The IC50 [1] was 3.96 nM, the inhibition [5] was “Active” and the IC50 [7] was 32.3 nM. For the same compound, the IC50 [8] was 662 nM, the inhibition [9] was “Active” and the inhibition [10] was “Active”. It also gave an IC50 [11] of 57 nM and an IC50 [12] of 8310 nM.
